MIC, ED50 and minimum concentration inducing gyrase-mediated DNA cleavage data for 6 compounds are collected here from ChEMBL document CHEMBL1126160, “Synthesis and structure-activity relationships of 7-diazabicycloalkylquinolones, including danofloxacin, a new quinolone antibacterial agent for veterinary medicine” (J Med Chem, 1992).

Molecules are shown by their SMILES. ≈ marks a conversion by molar mass, not a printed value. Some results are limits rather than exact numbers.

What all share (assay type): functional
Test [1] deals with Actinobacillus pleuropneumoniae. In words: In vitro antibacterial activity against anaerobically grown Actinobacillus pleuropneumoniae ([…]). The gist of the method: (§1)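 Agar dilution MICs. Anaerobic strains were tested on tryptose agar with 5% bovine blood and incubated 48 h at 39 °C in an anaerobe chamber under N2/CO2/H2 (80:10:10).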
The subject of test [2] is Trueperella pyogenes. The test is described as follows: In vitro antibacterial activity against anaerobically grown Actinomyces pyogenes (14D002). The gist of the method:
as §1

In test [3] the test system is Phocaeicola vulgatus. In words: In vitro antibacterial activity against anaerobically grown Bacteroides vulgatus (78D029). The gist of the method: as §1
The test system of test [4] is Bordetella bronchiseptica. In words: In vitro antibacterial activity against aerobically grown Bordetella bronchiseptica (73A009). The gist of the method: (§2)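 Agar dilution MICs. Aerobic strains were tested on brain heart infusion agar and incubated aerobically at 37 °C for 18–20 h.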
Test [5] has as its system Escherichia coli. In words: In vivo protective dose was evaluated against Escherichia coli (51A266) in mouse(sc). The conditions noted are these: read-out: PD50. Put shortly: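 Female CF-1 mice (15 g), groups of 10, challenged ip with 0.5 mL bacterial suspension (P. multocida 59A006 or E. coli 51A266 at 3.0 × 10^8 cfu/mL; S. choleraesuis 58B010 at 8.5 × 10^2 cfu/mL). Drug given sc or po at 30 min, 4 h and 24 h after challenge; survival recorded at 96 h; PD50 by probit analysis.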

Test [6] concerns Escherichia coli. The test is described as follows: In vitro antibacterial activity against aerobically grown Escherichia coli (51A538). The gist of the method:
as §2

Test [7] relates to Escherichia coli. The test is described as follows: Escherichia coli DNA cleavage endpoint value which is the minimum amount required (in micro g/mL) to induce detectable cleavage of supercoiled pBR322 substrate to linear form (gyrase). The conditions noted are these: read-out: MIC. Put shortly: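 DNA gyrase A and B subunits were purified from E. coli overproducers. About 2 units of holoenzyme were incubated with pBR322 in Tris-HCl pH 7.5 containing MgCl2, spermidine, DTT, 0.2 mM ATP, BSA and tRNA. Drug was added as 2-fold serial dilutions, and reactions ran for 60 min at 25 °C. Reactions were stopped with SDS and proteinase K, then run on agarose and stained with ethidium. The endpoint was the lowest concentration giving detectable linear DNA.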

The nature of test [8]: In vitro antibacterial activity against Aerobically grown Pasteurella haemolytica (59B018). Particulars: Mannheimia haemolytica. The gist of the method:
as §2

The test system of test [9] is Pasteurella multocida. In words: In vitro antibacterial activity against aerobically grown Pasteurella multocida (59A006). Put shortly: as §2
For test [10], the system named is Salmonella enterica. The test is described as follows: In vitro antibacterial activity against aerobically grown Salmonella choleraesuis (58B015).
The subject of test [11] is Staphylococcus aureus. In words: In vitro antibacterial activity against aerobically grown Staphylococcus aureus (54B004). Put shortly: as §2
Test [12] in a line: In vitro evaluation for antibacterial activity against anaerobically grown Treponema hyodysenteriae (94A007). Particulars: Brachyspira hyodysenteriae.
Test [13] has as its system Clostridium perfringens. In words: microbe, parasite or virus in culture.

With `Cl.O.O=C(O)c1cn(C2CC2)c2cc(N3CCN4CCC3CC4)c(F)cc2c1=O`, the MIC is 0.05 µg/mL in test [1]; 1.56 µg/mL in test [2]; 0.39 µg/mL in [3]; 0.39 µg/mL in [4]; 0.02 µg/mL in test [6]; 0.01 µg/mL in test [8]. In addition, the MIC in test [9] is less than 0.002 µg/mL; in test [10], 0.02 µg/mL; in test [11] it was 0.05 µg/mL; in [12], 0.39 µg/mL; in test [13] it was 0.05 µg/mL. In addition, the ED50 in [5] was found to be 0.09 mg/kg. Further, the minimum concentration inducing gyrase-mediated DNA cleavage in test [7] is 0.39 µg/mL.
`CCn1cc(C(=O)O)c(=O)c2cc(F)c(N3C[C@H]4CC[C@@H](C3)N4C)c(F)c21`: the MIC in test [1] was 0.2 µg/mL (≈ 0.53 µM); in test [2], 6.25 µg/mL (≈ 16.6 µM); in [3] it was greater than 25 µg/mL; in test [4], 12.5 µg/mL (≈ 33.1 µM); in [6], 0.78 µg/mL (≈ 2.07 µM); in [8] it was 0.39 µg/mL (≈ 1.03 µM). For the same compound, the MIC came to 0.2 µg/mL (≈ 0.53 µM) in test [9]; 1.56 µg/mL (≈ 4.13 µM) in test [10]; 0.39 µg/mL (≈ 1.03 µM) in test [11]; 6.25 µg/mL (≈ 16.6 µM) in test [12]; 1.56 µg/mL (≈ 4.13 µM) in test [13]. For the same compound, the minimum concentration inducing gyrase-mediated DNA cleavage in [7] amounted to 3.12 µg/mL.
On to `CN1[C@@H]2CCC[C@H]1CN(c1cc3c(cc1F)c(=O)c(C(=O)O)cn3C1CC1)C2.Cl`, for which the MIC in test [1] was found to be 0.1 µg/mL; in [2] it was 3.13 µg/mL; in test [3] it was 1.56 µg/mL; in [4], 1.56 µg/mL; in test [6], 0.39 µg/mL; in test [8], 0.2 µg/mL. Moreover, the MIC in test [9] is 0.05 µg/mL; in [10], 0.39 µg/mL; in [11], 0.2 µg/mL; in test [12], greater than 3.13 µg/mL; in test [13], 0.39 µg/mL. Further, the minimum concentration inducing gyrase-mediated DNA cleavage in test [7] was 1.56 µg/mL.
On to `O=C(O)c1cn(-c2ccc(F)cc2F)c2c(F)c(N3C[C@@H]4C[C@H]3CN4)c(F)cc2c1=O`, for which the MIC in test [1] is 0.02 µg/mL (≈ 0.0462 µM); in test [2] it was 0.78 µg/mL (≈ 1.8 µM); in [3], 1.56 µg/mL (≈ 3.6 µM); in test [4], 1.56 µg/mL (≈ 3.6 µM); in test [6], 0.05 µg/mL (≈ 0.115 µM); in [8], 0.05 µg/mL (≈ 0.115 µM). For the same compound, the MIC in test [9] amounted to 0.01 µg/mL (≈ 0.0231 µM); in test [10], 0.1 µg/mL (≈ 0.231 µM); in [11], 0.39 µg/mL (≈ 0.9 µM); in test [12], 3.13 µg/mL (≈ 7.22 µM); in [13] it was 0.2 µg/mL (≈ 0.462 µM). In test [7], the minimum concentration inducing gyrase-mediated DNA cleavage came to 0.78 µg/mL.
`CN1C[C@@H]2C[C@H]1CN2c1c(F)cc2c(=O)c(C(=O)O)cn(-c3ccc(F)cc3F)c2c1F`: the MIC in test [1] was 0.1 µg/mL (≈ 0.224 µM); in test [2] it was 1.56 µg/mL (≈ 3.49 µM); in test [3] it was 1.56 µg/mL (≈ 3.49 µM); in test [4], greater than 1.56 µg/mL; in [6], 0.2 µg/mL (≈ 0.447 µM); in [8], 0.1 µg/mL (≈ 0.224 µM). The MIC was 0.02 µg/mL (≈ 0.0447 µM) in [9]; 0.39 µg/mL (≈ 0.872 µM) in [10]; 0.2 µg/mL (≈ 0.447 µM) in test [11]; greater than 3.13 µg/mL in test [12]; 0.39 µg/mL (≈ 0.872 µM) in test [13]. Also, in [7], the minimum concentration inducing gyrase-mediated DNA cleavage was determined as 0.78 µg/mL.
In the case of `CCn1cc(C(=O)O)c(=O)c2cc(F)c(N3C[C@H]4CCC[C@@H](C3)N4C)cc21`, the MIC in [1] turned out to be 0.2 µg/mL (≈ 0.536 µM); in test [2], 6.25 µg/mL (≈ 16.7 µM); in [3], 1.56 µg/mL (≈ 4.18 µM); in test [4] it was 6.25 µg/mL (≈ 16.7 µM); in test [6] it was 1.56 µg/mL (≈ 4.18 µM); in test [8] it was 0.1 µg/mL (≈ 0.268 µM). For the same compound, the MIC is 0.78 µg/mL (≈ 2.09 µM) in test [9]; 1.56 µg/mL (≈ 4.18 µM) in [10]; 0.1 µg/mL (≈ 0.268 µM) in test [11]; 6.25 µg/mL (≈ 16.7 µM) in [12]; 0.39 µg/mL (≈ 1.04 µM) in [13]. Also, the minimum concentration inducing gyrase-mediated DNA cleavage in test [7] was 3.12 µg/mL.
